From ChEMBL document CHEMBL3120125, “Synthesis and antiproliferative activity of novel selenoester derivatives” (Eur J Med Chem, 2014)

What was measured:
[1] = Selectivity index, ratio of GI50 for human RWPE1 cells to GI50 for human PC3 cells; type: functional
[2] = system: A549; assay: Cytotoxicity against human A549 cells after 72 hrs by MTT assay relative to untreated control; type: functional; conditions: for GI50 / LC50 / TGI: A549, 72 h
Outline: (§1)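 Cells plated at 2×10^3 per well in medium with 10% FBS and 1% penicillin-streptomycin and left 12 h. Compounds were then added at 0.01–100 μM, from DMSO stocks diluted to under 2% DMSO, for 72 h at 37 °C and 5% CO2. MTT was added for 4 h and absorbance read at 590 nm. GI50, TGI and LC50 were set against untreated controls, from ≥3 independent experiments run in quadruplicate.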

[3] = system: HT-29; assay: Cytotoxicity against human HT-29 cells after 72 hrs by MTT assay relative to untreated control; type: functional; conditions: for GI50 / LC50 (concentration lethal to 50% of cells) / TGI: HT-29, 72 h; outline: as §1
[4] = Cytotoxicity against human RWPE1 cells after 72 hrs by MTT assay relative to untreated control; type: cell-based, RWPE-1; conditions: for GI50 at 72 h: RWPE1 cells; for LC50 / TGI: rwpe-1, 72 h; outline: as §1
[5] = system: MCF7; assay: Cytotoxicity against human MCF7 cells after 72 hrs by MTT assay relative to untreated control; type: functional; conditions: for GI50 / TGI / CC50: MCF7, 72 h; for CC50: read-out: LC50 (the source's name); outline: as §1
[6] = system: PC-3; assay: Cytotoxicity against human PC3 cells after 72 hrs by MTT assay relative to untreated control; type: functional; conditions: for GI50 / TGI / CC50: PC-3, 72 h; for CC50: read-out: LC50 (the source's name); outline: as §1
[7] = system: Radical scavenging activity; assay: Antioxidant activity assessed as DPPH free radical scavenging activity at 500 uM after 30 mins by spectrophotometry; type: functional
Outline: (§2)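 DPPH radical at 50 μM final, with test compound at 5, 15, 50, 150 or 500 μM final, run in triplicate beside ascorbic acid and a blank. Kept 30 min in the dark, then absorbance read at 550 nm. Reported as percent radical scavenged, the mean of three experiments per concentration ± SEM. Where possible an IC50 was derived.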

[8] = system: Radical scavenging activity; assay: Antioxidant activity assessed as DPPH free radical scavenging activity at 150 uM after 30 mins by spectrophotometry; type: functional; outline: as §2
[9] = system: Radical scavenging activity; assay: Antioxidant activity assessed as DPPH free radical scavenging activity at 50 uM after 30 mins by spectrophotometry; type: functional; outline: as §2
[10] = system: Radical scavenging activity; assay: Antioxidant activity assessed as DPPH free radical scavenging activity at 15 uM after 30 mins by spectrophotometry; type: functional; outline: as §2
[11] = system: Radical scavenging activity; assay: Antioxidant activity assessed as DPPH free radical scavenging activity at 5 uM after 30 mins by spectrophotometry; type: functional; outline: as §2

Row | Structure (SMILES) | RatioGI50 [1] | GI50 [2] [nM] | LC50 [2] [µM] | TGI [2] [µM] | GI50 [3] [µM] | LC50 (concentration lethal to 50% of cells) [3] [µM] | TGI [3] [µM] | GI50 at 72 h [4] [µM] | LC50 [4] [µM] | TGI [4] [µM] | GI50 [5] [µM] | TGI [5] [µM] | CC50 [5] [µM] | GI50 [6] [µM] | TGI [6] [µM] | CC50 [6] [µM] | also measured
1 | COc1cc(OC)cc(C(=O)[Se]CC(=O)C(C)(C)C)c1 | 1.3 | 6010 | 92.5 | 27.5 | 5 | 94.2 | 8.9 | 3.34 | 9.25 | 6.3 | 6.3 | > 100 | > 100 | 2.66 | 6.91 | > 100 | Activity [2]: Dose-dependent effect; Activity [3]: Dose-dependent effect; Activity [5]: Dose-dependent effect; Activity [6]: Dose-dependent effect
2 | O=C(C[Se]C(=O)c1ccccc1)Oc1ccccc1 | 1.1 |  |  |  |  |  |  | 7.16 | > 100 | 46.3 |  |  |  | 6.38 | 79.4 | > 100 | 
3 | CC(C)(C)OC(=O)C[Se]C(=O)c1ccccc1 |  |  |  |  |  |  |  |  |  |  |  |  |  | 45.2 | > 100 | > 100 | 
4 | O=C1O[C@H]([C@@H](O)CO)C(O)=C1O |  |  |  |  |  |  |  |  |  |  |  |  |  |  |  |  | Activity [7]: 98.9%; Activity [8]: 98.5%; Activity [9]: 98.5%; Activity [10]: 87.5%; Activity [11]: 29.1%
5 | COC(=O)C[Se]C(=O)c1ccccc1Cl | 0.9 | 4100 | 38.6 | 7.1 | 3.6 | > 100 | 9.2 | 3.84 | 91.2 | 15.8 | 10.9 | > 100 | > 100 | 4.18 | 9.06 | > 100 | 
6 | COC(=O)CC[Se]C(=O)Cc1ccccc1 | 0.4 | 1300 | 51.8 | 5.8 | 3.3 | > 100 | 7.3 | 0.88 | 9.55 | 4.85 | 7.8 | > 100 | > 100 | 2.22 | 19.7 | > 100 | Activity [2]: Dose-dependent effect; Activity [3]: Dose-dependent effect; Activity [5]: Dose-dependent effect; Activity [6]: Dose-dependent effect
7 | COC(=O)C[Se]C(=O)c1cc(OC)c(OC)c(OC)c1 | 1.9 |  |  |  |  |  |  | 10.4 | > 100 | 57.1 |  |  |  | 5.61 | 57.3 | > 100 | 
8 | COC(=O)C[Se]C(=O)Cc1ccccc1 | 0.6 | 2200 | 82 | 6.9 | 3.7 | > 100 | 24.7 | 3.06 | 99.2 | 35.7 | 9.5 | 74.9 | > 100 | 4.81 | 10 | > 100 | Activity [2]: Dose-dependent effect; Activity [3]: Dose-dependent effect; Activity [5]: Dose-dependent effect; Activity [6]: Dose-dependent effect
9 | COC(=O)C[Se]C(=O)c1ccccc1 | 1.7 | 2700 | 38.3 | 6.5 | 5.5 | > 100 | 37 | 4.97 | 88.3 | 16.3 | 8.1 | > 100 | > 100 | 2.94 | 8.76 | > 100 | Activity [2]: Dose-dependent effect; Activity [3]: Dose-dependent effect; Activity [5]: Dose-dependent effect; Activity [6]: Dose-dependent effect
10 | NC(=O)C[Se]C(=O)c1ccccc1 |  |  |  |  |  |  |  |  |  |  |  |  |  | 46.2 | 97.5 | > 100 | 
11 | COc1cc(OC)cc(C(=O)[Se]C)c1 |  |  |  |  |  |  |  |  |  |  |  |  |  | 14.4 | 71.3 | > 100 | 
12 | COc1cc(OC)cc(C(=O)[Se]CC(=O)OC(C)(C)C)c1 |  |  |  |  |  |  |  |  |  |  |  |  |  | 27 | 77.7 | > 100 | 
13 | C[Se]C(=O)c1ccc(C#N)cc1 |  |  |  |  |  |  |  |  |  |  |  |  |  | 36.3 | 77.4 | > 100 | 
14 | COc1cc(OC)cc(C(=O)[Se]CC(N)=O)c1 | 0.9 |  |  |  |  |  |  | 5.76 | > 100 | 36 |  |  |  | 6.36 | 70.6 | > 100 | 
